{"source": "ChEMBL document CHEMBL2016531", "about": "“Identification of NAE Inhibitors Exhibiting Potent Activity in Leukemia Cells: Exploring the Structural Determinants of NAE Specificity” (ACS Med Chem Lett, 2011)", "key": {"[1]": {"molecular_target": "SUMO-activating enzyme (Homo sapiens) (UniProt Q9UBE0+Q9UBT2)", "test": "Inhibition of human recombinant SAE1/2 assessed as inhibition of SUMO1-UbcH9 complex formation at 0.001 to 10 uM after 1.5 hrs by Western blot analysis", "type": "protein-complex assay", "summary_of_the_method": "(§1)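 Cell-free gel assay. Purified human recombinant E1 incubated with its matching Ub/Ubl and E2 in 50 mM HEPES pH 7.4, 5 mM MgCl2, 1–20 μM ATP. Inhibitor at 0, 0.001, 0.01, 0.1, 1 or 10 μM, 1.5 h at room temperature. Products resolved by SDS-PAGE, immunoblotted and detected by ECL; densitometry used for semiquantitation.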"}, "Homo sapiens [2]": {"species": "Homo sapiens", "test": "Inhibition of human recombinant UAE assessed as inhibition of UbcH6-Ub complex formation at 0.001 to 10 uM after 1.5 hrs by Western blot analysis", "summary_of_the_method": "as §1"}, "[3]": {"molecular_target": "T1, NEDD8-activating enzyme E1 catalytic subunit (Homo sapiens) (UniProt Q8TBC4)", "T1 sequence (whole entry)": "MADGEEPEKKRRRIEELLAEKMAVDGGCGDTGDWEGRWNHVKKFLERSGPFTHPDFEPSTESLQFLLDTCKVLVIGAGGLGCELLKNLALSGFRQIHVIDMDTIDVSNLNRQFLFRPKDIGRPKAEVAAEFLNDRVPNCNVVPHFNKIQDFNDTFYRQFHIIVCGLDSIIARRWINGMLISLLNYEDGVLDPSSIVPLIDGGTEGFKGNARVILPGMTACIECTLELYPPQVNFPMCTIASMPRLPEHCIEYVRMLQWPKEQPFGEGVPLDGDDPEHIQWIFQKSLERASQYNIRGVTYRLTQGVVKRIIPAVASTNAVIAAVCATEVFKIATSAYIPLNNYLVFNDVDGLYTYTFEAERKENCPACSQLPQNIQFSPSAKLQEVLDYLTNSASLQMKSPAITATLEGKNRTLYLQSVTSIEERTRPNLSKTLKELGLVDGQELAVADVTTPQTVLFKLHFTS", "test": "Inhibition of UBA3-mediated NEDD8 activation at […] after 1.5 hrs by Western blot analysis"}, "K562": {"tested_on": "K562", "test": "Antiproliferative activity against human K562 cells after 72 hrs by CellTiter-Glo assay", "type": "functional, cell-based", "conditions": "K562, 72 h", "summary_of_the_method": "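K562 leukemia cells exposed to increasing concentrations for 72 h; growth and viability read by CellTiter-Glo luminescence.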"}, "[4]": {"molecular_target": "Ubiquitin-like modifier-activating enzyme 5 (Homo sapiens) (UniProt Q9GZZ9)", "sequence (Q9GZZ9 whole entry)": "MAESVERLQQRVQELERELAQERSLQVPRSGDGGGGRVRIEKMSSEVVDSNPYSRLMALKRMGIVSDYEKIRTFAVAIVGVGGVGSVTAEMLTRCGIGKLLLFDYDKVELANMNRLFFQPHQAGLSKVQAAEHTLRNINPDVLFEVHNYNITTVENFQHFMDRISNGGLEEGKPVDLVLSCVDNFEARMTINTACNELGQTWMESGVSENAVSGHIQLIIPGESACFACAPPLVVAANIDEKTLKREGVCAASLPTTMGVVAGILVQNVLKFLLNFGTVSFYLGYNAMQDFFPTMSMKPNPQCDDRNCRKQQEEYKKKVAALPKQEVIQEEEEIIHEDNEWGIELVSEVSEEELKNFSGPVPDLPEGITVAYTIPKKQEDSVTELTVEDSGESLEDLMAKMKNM", "test": "Inhibition of human recombinant UBA5 assessed as inhibition of […]-UFM1 complex formation at 10 uM after 1.5 hrs by Western blot analysis", "summary_of_the_method": "as §1"}, "Homo sapiens [5]": {"species": "Homo sapiens", "test": "Inhibition of human recombinant NAE assessed as inhibition of NEDD8-UbcH12 complex formation at 0.001 to 10 uM after 1.5 hrs by Western blot analysis", "summary_of_the_method": "as §1"}, "[6]": {"molecular_target": "T2, NEDD8-activating enzyme E1 regulatory subunit (Homo sapiens) (UniProt Q13564)", "T2 sequence (whole entry)": "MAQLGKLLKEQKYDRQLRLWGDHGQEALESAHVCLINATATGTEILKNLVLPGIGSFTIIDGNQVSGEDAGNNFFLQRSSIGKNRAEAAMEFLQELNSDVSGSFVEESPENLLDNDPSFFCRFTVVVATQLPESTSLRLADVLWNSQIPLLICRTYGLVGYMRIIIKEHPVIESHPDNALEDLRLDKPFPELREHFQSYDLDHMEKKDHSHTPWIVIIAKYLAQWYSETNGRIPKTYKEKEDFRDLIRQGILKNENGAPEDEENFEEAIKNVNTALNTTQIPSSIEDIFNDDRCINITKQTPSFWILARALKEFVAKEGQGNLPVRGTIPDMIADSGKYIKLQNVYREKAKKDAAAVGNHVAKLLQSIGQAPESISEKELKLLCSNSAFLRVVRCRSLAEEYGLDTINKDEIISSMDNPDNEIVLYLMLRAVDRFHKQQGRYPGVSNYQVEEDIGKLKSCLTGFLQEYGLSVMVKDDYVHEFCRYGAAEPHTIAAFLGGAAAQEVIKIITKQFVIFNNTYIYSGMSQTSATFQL", "test": "Inhibition of APPBP1-mediated NEDD8 activation at […] after 1.5 hrs by Western blot analysis"}}, "note": "Activity calls are given as the source filed them. No cut-off for these calls is given here."}
{"smiles": "NS(=O)(=O)OC[C@H]1O[C@@H](n2cnc3c(N[C@H]4CCc5ccccc54)ncnc32)[C@H](O)[C@@H]1O", "values": [{"measurement": "inhibition", "setting": "[1]", "result": "Active"}, {"measurement": "inhibition", "setting": "Homo sapiens [2]", "result": "Active"}, {"measurement": "inhibition", "setting": "[3]", "result": "Active"}, {"measurement": "EC50", "setting": "K562", "result": 125, "unit": "nM"}, {"measurement": "inhibition", "setting": "[4]", "result": "inactive"}, {"measurement": "inhibition", "setting": "Homo sapiens [5]", "result": "Active"}, {"measurement": "inhibition", "setting": "[6]", "result": "Active"}]}
